According to ChEMBL document CHEMBL4152203, “Antiproliferative hydrogen sulfide releasing evodiamine derivatives and their apoptosis inducing properties” (Eur J Med Chem, 2018):

How the values were obtained:
[1] = system: Bel-7402; assay: Antiproliferative activity against human Bel7402 cells after 72 hrs by MTT assay; assay type: functional, cell-based; settings: Bel-7402, 72 h
Outline: (§1)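 Cells seeded and pre-incubated 24 h at 37 °C, 5% CO2, then exposed to compounds for 72 h. MTT (5 mg/mL stock) added for 4 h, formazan dissolved in DMSO for 10 min at room temperature, absorbance read at 570 nm. 0.1% DMSO as negative and 5-FU as positive reference. IC50 derived from inhibition ratios; mean ± SD of three independent experiments.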

[2] = system: MCF7; assay: Antiproliferative activity against human MCF7 cells after 72 hrs by MTT assay; assay type: functional, cell-based; settings: MCF7, 72 h; outline: as §1
[3] = system: SGC-7901; assay: Antiproliferative activity against human SGC7901 cells after 72 hrs by MTT assay; assay type: functional, cell-based; settings: SGC-7901, 72 h; outline: as §1
[4] = system: Caco-2; assay: Antiproliferative activity against human Caco2 cells after 72 hrs by MTT assay; assay type: functional, cell-based; settings: Caco-2, 72 h; outline: as §1
[5] = system: HL-60; assay: Antiproliferative activity against human HL60 cells after 72 hrs by MTT assay; assay type: functional, cell-based; settings: HL-60, 72 h; outline: as §1
[6] = system: PBMC; assay: Antiproliferative activity against human PBMC cells after 72 hrs by MTT assay; assay type: cell-based; outline: as §1

| Compound | IC50 [1] [µM] | IC50 [2] [µM] | IC50 [3] [µM] | IC50 [4] [µM] | IC50 [5] [µM] | IC50 [6] [µM] |
| --- | --- | --- | --- | --- | --- | --- |
| CN1c2ccccc2C(=O)N2CCc3c(n(CCCCC(=O)OCCCOc4ccc(-c5cc(=S)ss5)cc4)c4ccccc34)C21 (stereo not drawn) | 30.5 | > 50 | > 50 | 3.05 | 0.99 | > 100 |
| CN1c2ccccc2C(=O)N2CCc3c(n(CC(=O)OCCCCOc4ccc(-c5cc(=S)ss5)cc4)c4ccccc34)C21 (stereo not drawn) | > 50 | > 50 | > 50 | 4.34 | 0.83 | > 100 |
| CN1c2ccccc2C(=O)N2CCc3c(n(CC(=O)OCCOc4ccc(-c5cc(=S)ss5)cc4)c4ccccc34)C21 (stereo not drawn) | 26.8 | 38.4 | 32.9 | 6.35 | 1.92 | > 100 |
| CN1c2ccccc2C(=O)N2CCc3c(n(CC(=O)OCCCOc4ccc(-c5cc(=S)ss5)cc4)c4ccccc34)C21 (stereo not drawn) | 34.2 | 27.9 | 24.7 | 5.1 | 2.74 | > 100 |
| CN1c2ccccc2C(=O)N2CCc3c(n(CCCC(=O)Oc4ccc(-c5cc(=S)ss5)cc4)c4ccccc34)C21 (stereo not drawn) | > 50 | > 50 | > 50 | 4.08 | 14.1 | > 100 |
| CN1c2ccccc2C(=O)N2CCc3c(n(CCCC(=O)OCCOc4ccc(-c5cc(=S)ss5)cc4)c4ccccc34)C21 (stereo not drawn) | 45.2 | 40.2 | 47.4 | 4.18 | 1.03 | > 100 |
| CN1c2ccccc2C(=O)N2CCc3c(n(CCCC(=O)OCCCOc4ccc(-c5cc(=S)ss5)cc4)c4ccccc34)C21 (stereo not drawn) | > 50 | > 50 | > 50 | 2.81 | 1.04 | > 100 |
| Oc1ccc(-c2cc(=S)ss2)cc1 | > 50 | > 50 | > 50 | 35.5 | 25.9 | > 100 |
| CN1c2ccccc2C(=O)N2CCc3c(n(CCCOCCCOC(=O)CCCCC4CCSS4)c4ccccc34)C21 (stereo not drawn) | > 50 | 22.4 | 31 | 5.14 | 9.38 | > 100 |
| CN1c2ccccc2C(=O)N2CCc3c(n(CC(=O)Oc4ccc(-c5cc(=S)ss5)cc4)c4ccccc34)C21 (stereo not drawn) | 25.8 | 47.5 | 26.8 | 22.9 | > 50 | > 100 |
| CN1c2ccccc2C(=O)N2CCc3c([nH]c4ccccc34)C21 (stereo not drawn) | 1.19 | 28.5 | 6.93 | 2.73 | 1.36 | 21 |
| CN1c2ccccc2C(=O)N2CCc3c(n(CCOC(=O)CCCCC4CCSS4)c4ccccc34)C21 (stereo not drawn) | 20.5 | 9.47 | > 50 | 3.18 | 0.97 | > 100 |
| O=C(O)CCCCC1CCSS1 (stereo not drawn) [LIPOIC ACID, ALPHA] | > 50 | > 50 | > 50 | 14.3 | 16.4 | > 100 |
| CN1c2ccccc2C(=O)N2CCc3c(n(CCCOC(=O)CCCCC4CCSS4)c4ccccc34)C21 (stereo not drawn) | > 50 | 39.7 | > 50 | 2.84 | 2.09 | > 100 |
| CN1c2ccccc2C(=O)N2CCc3c(n(CCCC(=O)OCCCCOc4ccc(-c5cc(=S)ss5)cc4)c4ccccc34)C21 (stereo not drawn) | 45 | 29.1 | > 50 | 3.87 | 0.7 | > 100 |
| CN1c2ccccc2C(=O)N2CCc3c(n(CCCCCCOC(=O)CCCCC4CCSS4)c4ccccc34)C21 (stereo not drawn) | 22.1 | 28 | 35.7 | 4.88 | 3.49 | > 100 |
| CN1c2ccccc2C(=O)N2CCc3c(n(CCCCC(=O)Oc4ccc(-c5cc(=S)ss5)cc4)c4ccccc34)C21 (stereo not drawn) | > 50 | 48.7 | 30.2 | 38.1 | > 50 | > 100 |
| CN1c2ccccc2C(=O)N2CCc3c(n(CCCCC(=O)OCCOc4ccc(-c5cc(=S)ss5)cc4)c4ccccc34)C21 (stereo not drawn) | 41.4 | 29.7 | 43.6 | 4.22 | 2.09 | > 100 |
| O=c1[nH]cc(F)c(=O)[nH]1 [FLUOROURACIL] | 19 | 26.9 | 19.8 | 38.8 | 3.46 | – |
